For four molecules, IC50 results are on record in ChEMBL document CHEMBL1146555, “Bioactive novel polyphenols from the fruit of Manilkara zapota (Sapodilla)” (J Nat Prod, 2003).

In test [1] the test system is Radical scavenging activity. The test is described as follows: Antioxidant activity assessed as DPPH radical scavenging activity after 30 mins. Format: functional. In short, it runs like this: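 Test samples in DMSO mixed with 300 µM ethanolic DPPH, incubated 37 °C for 30 min, absorbance read at 515 nm. Final test concentrations typically 1-50 µg/mL. Percent inhibition relative to DMSO-treated control; IC50 = concentration scavenging 50% of DPPH radicals.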

In test [2] the test system is HCT-116. Put plainly: Cytotoxicity against human HCT116 cells after 72 hrs by MTT assay. Format: functional, cell-based. The conditions noted are these: HCT-116, 72 h. The procedure, abridged: (§1)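 Human colon cancer cells kept in DMEM with 10% FBS, 5% CO2, 37 °C, no antibiotics. About 3.0 × 10^4 cells per well, grown to 40% confluence, then exposed to compounds in DMSO for 72 h. MTT (5 mg/mL stock) added 4 h, formazan solubilized, absorbance at 570 nm. Octuplicate wells, mean and SD; IC50 by linear regression.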

Test [3] relates to SW480. The test is described as follows: Cytotoxicity against human SW480 cells after 72 hrs by MTT assay. It is filed as functional, cell-based. The conditions noted are these: SW480, 72 h. The procedure, abridged: as §1

For `O=C(/C=C/c1ccc(O)c(O)c1)O[C@@H]1C[C@](O)(C(=O)O)C[C@@H](O)[C@H]1OC(=O)c1cc(O)c(O)c(O)c1`, the IC50 in test [1] was 23.5 µM; in test [2], 154 µM; in test [3], 134 µM.
With `COC(=O)[C@]1(O)C[C@@H](O)[C@@H](OC(=O)c2cc(O)c(O)c(O)c2)[C@H](OC(=O)/C=C/c2ccc(O)c(O)c2)C1`, the values for the concentration for half-maximal inhibition (IC50) in test [1], in test [2] and in test [3] were 12.9 µM, 190 µM and 160 µM, respectively.
The like results for `O=C(/C=C/c1ccc(O)c(O)c1)O[C@@H]1C[C@](O)(C(=O)O)C[C@@H](O)[C@H]1O` [CHLOROGENIC ACID] were, in that order, 39.5 µM, 367 µM and 353 µM.
In the case of `O=C(O[C@@H]1Cc2c(O)cc(O)cc2O[C@@H]1c1cc(O)c(O)c(O)c1)c1cc(O)c(O)c(O)c1` [EPIGALOCATECHIN GALLATE], the values for the IC50 in test [2] and in test [3] were 161 µM and 195 µM, respectively.
